Compounds with a hit are over-represented: about 9.4% of the library has one in this group of screens.
Beta cell apopt: beta cell apoptosis inhibition; 0.8% of 300,000 active; INS-1E cytokine-induced death, ATP luminescence, 48 h; percent of positive-control rescue, neutral wells zero; protection from apoptosis, % (test concentration not listed);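 active = Every replicate reaches about 75%, or at least half do and their mean reaches it too, limit read from the data; inconclusive = At least half of replicates reach the limit but their mean does not; inactive = Under half of replicates reach the limit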;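 also: 0% = cytokine-treated negative control wells and 100% = positive control rescue; higher means more ATP so stronger rescue from cytokine killing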
Lmaj promast: Leishmania major promastigote growth inhibition; Leishmania major promastigotes, resazurin fluorescence viability; inhibition, % at 10 µM; 9% of 200,000 active; in the data active = inhibition above about 50%;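 also: promastigotes grown with compound for 44 hours at 28 °C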
SKKanGAS inh: inhibitors of SKKanGAS S. pyogenes growth in kanamycin (SK-promoter or general growth effect); BacTiter-Glo, 6 h; 1.3% of 300,000 active; inhibition, % at 7.5 µM;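 active = mean replicate score, as percent of positive control median, at least 50; inconclusive = mean below 50 but one replicate at or above 50; inactive = mean and every replicate below 50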;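 also: strain carries kanamycin resistance gene driven by streptokinase promoter and grows in 40 µg/ml kanamycin; loss of luminescence reflects streptokinase promoter inhibition or plain growth inhibition; 0% = median of DMSO wells and 100% = positive control at its reference dose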
Mdm2 MdmX PPI: disrupts the human Mdm2-MdmX interaction. 3% of 330,000 active. AID 485346. inhibition, % at 8 µM. O15151+Q00987. SaOS-2 split-luciferase Mdm2/MdmX complementation, luminescence;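 active = inhibition of at least 50% at 8 µM in the primary screen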
Target sequence (O15151 whole entry, looked up): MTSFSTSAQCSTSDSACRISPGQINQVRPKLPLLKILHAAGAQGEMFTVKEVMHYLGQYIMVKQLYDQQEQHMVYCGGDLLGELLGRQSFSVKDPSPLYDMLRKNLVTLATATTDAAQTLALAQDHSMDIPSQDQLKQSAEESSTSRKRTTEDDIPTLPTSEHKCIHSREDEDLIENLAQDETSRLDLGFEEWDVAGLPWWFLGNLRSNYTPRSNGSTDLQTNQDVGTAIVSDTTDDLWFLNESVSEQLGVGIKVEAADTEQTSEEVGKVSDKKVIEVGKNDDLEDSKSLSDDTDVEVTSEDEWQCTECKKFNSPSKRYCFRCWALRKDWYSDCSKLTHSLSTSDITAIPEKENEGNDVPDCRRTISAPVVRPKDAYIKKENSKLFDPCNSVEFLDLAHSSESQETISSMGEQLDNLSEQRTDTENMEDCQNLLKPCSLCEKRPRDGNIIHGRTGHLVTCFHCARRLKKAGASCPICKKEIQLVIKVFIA
Target sequence (Q00987 whole entry, looked up): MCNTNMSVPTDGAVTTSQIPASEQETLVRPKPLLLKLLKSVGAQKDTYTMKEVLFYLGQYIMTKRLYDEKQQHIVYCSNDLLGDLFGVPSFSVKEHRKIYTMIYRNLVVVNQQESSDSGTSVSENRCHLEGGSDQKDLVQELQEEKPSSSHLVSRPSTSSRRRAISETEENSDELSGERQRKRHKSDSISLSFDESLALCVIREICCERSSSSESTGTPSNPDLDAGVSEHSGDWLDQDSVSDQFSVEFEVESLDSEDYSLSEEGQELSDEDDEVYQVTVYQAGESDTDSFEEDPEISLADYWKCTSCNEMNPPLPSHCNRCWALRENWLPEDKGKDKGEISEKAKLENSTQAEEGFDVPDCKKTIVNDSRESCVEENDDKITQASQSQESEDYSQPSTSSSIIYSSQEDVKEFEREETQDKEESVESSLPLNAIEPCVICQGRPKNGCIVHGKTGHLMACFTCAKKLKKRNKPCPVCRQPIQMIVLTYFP
T cruzi repl: blocks replication of Trypanosoma cruzi. inhibition, % (test concentration not listed). 1.4% of 300,000 active. T. cruzi beta-gal in NIH3T3, luminescence, 90 h;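 active = mean inhibition across valid replicates above about 55%, limit read from the data; inconclusive = mean below that limit but half or more replicates reach it; inactive = mean below it, under half of replicates reach it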;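 also: signal also drops with host cell toxicity which is not excluded here; 0% = plate median of DMSO wells and 100% = zero luminescence signal; higher percent means less beta-gal luminescence so fewer parasites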
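Read-out: Parasite load inhibition, % | Test system: Mouse NIH/3T3 fibroblasts infected with β-gal-expressing T. cruzi Tulahuen C4 | Amount: 5,000 cells/well | Medium: DMEM, 2% fetal bovine serum | Signal: GalScreen β-gal luminescence, detergent lysis, 60 min | Timing: 3 h attach, ≥90 h co-culture | Also added: Tulahuen C4 trypomastigotes, 5000/well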
CSC inhib: blocks cancer stem cells. cancer stem cell-like cells viability, luminescence. inhibition, % at 7.5 µM. 1.1% of 300,000 active. AID 2717; in the data active = inhibition above about 75%; inconclusive = no clear call, values can overlap the other calls; tested in HMLE shEcad cells
Mdm2-MdmX conf: human Mdm2/MdmX binding inhibition, confirmed; luminescent assay; AID 489028; shares compounds with Mdm2 MdmX PPI; 55% of 10,000 active; inhibition, % at 8 µM; in the data active = inhibition above about 40%
Full FLuc ctr: counter-screen for Mdm2/MdmX inhibitors: full-length luciferase. shares compounds with Mdm2 MdmX PPI. SaOS-2 full-length luciferase counterscreen, luminescence. inhibition, % at 8 µM. 77% of 6,200 active. AID 504607;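 active = mean inhibition at 8 µM reaching about 37%, which flags the compound as non-specific, limit read from the data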;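 also: p53-null SaOS-2 cells with luciferase driven by a doxycycline-inducible promoter; compound on cells about two nights before reading with doxycycline added after day one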
* marks the source's active call; other numbers are inactive results; u = inconclusive; x = no result given.

SMILES	Beta cell apopt	Lmaj promast	SKKanGAS inh	Mdm2 MdmX PPI	T cruzi repl	CSC inhib	Mdm2-MdmX conf	Full FLuc ctr
COc1cc2[nH]c(C(=O)NCc3ccccc3)cc2c(OC)c1OC	2	x	-4	9	10	-7	x	x
CCOc1ccc(S(=O)(=O)NCc2cccnc2)cc1NC(=O)c1ccccc1F	0	x	-6	59*	-3	13	57*	53*
COc1cc(OC)cc(C(=O)N2CCN(Cc3ccc4c(c3)OCO4)CC2)c1	-15	x	-5	-4	1	-10	x	x
O=C(O)CCC(=O)Nc1ccccc1C(=O)Nc1ccccc1	6	-7	-4	19	-9	-1	x	x
O=C1[C@@H]2Cc3c([nH]c4ccccc34)C(c3cccc(Br)c3)N2C(=O)CN1C1CCN(Cc2ccccc2)CC1 (some centres undefined)	23	x	26	88*	65*	82*	39	73*
COCCn1c(C)cc(C(=O)CSc2nnnn2C2CCCC2)c1C	0	x	x	72*	x	-14	80*	79*
COC(=O)c1cc(NC(=O)/C=C/c2ccc3c(c2)OCO3)cc(C(=O)OC)c1	10	8	24	67*	-9	55	22	102*
COc1ccc(NC(=O)CCc2nc3ccccc3[nH]2)cc1	-8	0	1	-9	-17	-17	x	x
COc1cccc(C2CC(c3c(-c4ccccc4)c4cc(Cl)ccc4[nH]c3=O)=NN2S(C)(=O)=O)c1OC (centres undefined)	20	100*	19	50*	36	16	32	69*
O=C(CSc1nnc(-c2ccccc2O)n1-c1ccccc1)Nc1cccc(C(=O)O)c1	-7	29	7	2	-5	2	x	x
CCCCN(C)CC(O)Cn1cc(/C=C/C(=O)c2ccc(OCC)cc2)c2ccccc21 (centres undefined)	9	x	5	69*	59*	99*	19	x
Cc1ccc(CNC(=O)c2ccc(N3CCC4(CC3)CC(c3ccccc3)=NO4)c(NC(=O)c3ccco3)c2)cc1	5	x	22	12	51	-11	x	x
c1cncc(-c2ccc3ncnc(NCc4cccs4)c3c2)c1	-1	x	x	17	x	x	x	x
COc1cc(C(C[N+](=O)[O-])c2c(-c3ccccc3)cc3ccccn23)cc(OC)c1OC (centres undefined)	-8	93*	-1	55*	19	10	15	x
COc1cccc(-c2nc(N3CC(C)CC(C)C3)c3ccccc3n2)c1O (centres undefined)	x	12	65*	61*	55*	x	14	x
C=CC(=O)Nc1ccc(Nc2nc(NC3CCC(N(C)C)CC3)nc3c2ncn3C(C)C)cc1 (centres undefined)	43	x	x	96*	x	x	100*	52*
CCOC(=O)N1CCN(C(=O)COC(=O)c2ccccc2NCCO)CC1	-8	x	0	0	-8	-6	x	x
CCOC(=O)c1ccc(Oc2cc(C)nc(SC)n2)cc1	2	-8	8	56*	0	68	58*	49*
CC1=CC(C)(C)Nc2ccc(OC(=O)CN3C(=O)CCC3=O)cc21	x	100*	3	55*	56*	x	11	x
O=C(Nc1ncnc2c1C(c1ccccc1)c1c(ccc3ccccc13)O2)c1ccccc1 (centres undefined)	82*	x	x	65*	x	x	52*	45*
Cc1cc2cc(CCNC(=O)C3c4ccccc4Oc4ccccc43)c(=O)[nH]c2cc1C	-12	-8	-2	63*	-1	-6	14	x
Cn1cc(/C=C/C(=O)c2ccccc2)c2ccccc21	x	x	-15	-77	13	17	x	x
O=C(Nc1cccc2ccccc12)NC1Cc2ccccc2C1	-9	x	13	79*	0	2	3	x
O=C(Nc1ccc(-c2nc3cc(NC(=O)c4cccs4)ccc3o2)cc1)c1cccs1	26	-10	2	60*	-3	10	23	x
O=C1COc2ccc(S(=O)(=O)CCC(=O)N3CCN(c4cccc(C(F)(F)F)c4)CC3)cc2N1	28	x	-8	16	-6	-18	x	x
SMILES	Beta cell apopt	Lmaj promast	SKKanGAS inh	Mdm2 MdmX PPI	T cruzi repl	CSC inhib	Mdm2-MdmX conf	Full FLuc ctr
Cc1cccc(C2c3[nH]c4ccccc4c3CCN2C(=O)c2cc(CC(C)C)[nH]c(=O)n2)n1 (centres undefined)	-1	-12	21	26	8	-8	x	x
O=C(CN1CCN(S(=O)(=O)c2ccc(F)cc2)CC1)Nc1ccc2c(c1)OCO2	-1	2	-19	-3	4	-3	x	x
CCN(CC)CCCN=C1N[C@@H](c2cccc(C(F)(F)F)c2)C(C(=O)OC)=C(C)N1CC	-1	x	x	100*	x	x	75*	30
Cc1ccc(-c2nnc(CSc3nnc(COc4cccc5ccccc45)n3-c3ccccc3)o2)cc1	-4	46	39	63*	42	x	32	x
CCc1ccccc1NC(=O)c1ccc2c(O)c(S(=O)(=O)c3ccc(OC)cc3)c(=O)[nH]c2c1	x	x	-4	16	-4	4	x	x
N#Cc1ccccc1S(=O)(=O)N1CCN(c2nc(-c3cccnc3)nc3ccccc23)CC1	x	x	x	54*	x	x	47*	76*
O=C(Nc1c2c(nc3ccccc13)CCCC2)c1ccccc1Cl	-2	5	9	-3	0	0	x	x
COc1cc(C=O)ccc1OCCCOc1ccc([N+](=O)[O-])cc1	13	-1	-2	-5	-68	-15	x	x
Cc1nc2ccccc2n1CC(=O)OCC(=O)NC1CC1	x	9	-8	12	-8	x	x	x
O=C1/C(=C/c2ccccc2O)SC(=S)N1Cc1cccnc1	7	88*	-3	73*	3	37	5	x
O=C(CSc1nc2ccccc2c(=O)n1CCCN1CCOCC1)Nc1ccc(F)c(Cl)c1	-2	x	x	52*	x	8	19	x
COc1cccc(NC(=O)CSc2nc3ccccc3nc2N2CCCC2)c1	-2	x	6	64*	-4	3	3	x
Cc1ccc(/C(N)=N/OC(=O)c2cccc(Cn3cc(C(F)(F)F)ccc3=O)c2)cc1	99*	x	-9	89*	17	7	50*	76*
Cc1cc(=O)oc2cc(NC(=O)c3cccc(Br)c3)ccc12	43	x	-5	66*	5	17	-32	x
COCCN1C(=S)N[C@@H](c2cccc(F)c2)C(C(=O)OC)=C1C	-9	x	16	59*	0	27	27	x
COCCn1nnnc1C(C(C)C)N(Cc1ccccc1)Cc1cc2cc(OC)ccc2[nH]c1=O (centres undefined)	x	13	x	x	x	x	x	x
Cc1ccc(Nc2nc(Cl)c(C=O)s2)cc1Cl	17	24	29	17	1	9	x	x

Compound activity from PubChem BioAssay.
